# Assay results gathered from unrelated publications.
# Target: Serine/threonine-protein kinase PLK1 (PLK1, Homo sapiens, UniProt P53350)
Structure (SMILES),read-out,mode,method,cell line,concentration,quantity,result
CNC(=O)Nc1ccc2c(c1)CC[C@@]21OC(=O)N(CC(=O)N(Cc2ccc(F)cc2)[C@@H](C)C(F)(F)F)C1=O,cell-free assay,,competition with immobilised ligand,,1 µM,remaining binding,63%
Cc1ccc(NC(=O)c2ccc(C)c(C(F)(F)F)c2)cc1C#Cc1nn(C2CCC(O)CC2)c2ncnc(N)c12 (stereo not drawn),cell-free assay,,,,10 µM,remaining signal,92%
O=C(O)[C@@H]1[C@@H](Cn2nnc3ccccc3c2=O)CC[C@H]1C(=O)c1ccc(OCCC2CCOCC2)cc1,cell-free assay,,competition with immobilised ligand,,1 µM,remaining binding,80%
Cc1ccc(C(=O)NCc2ccsc2)cc1C#Cc1cn(C(C)C)c2ncnc(N)c12,enzyme activity,inhibitor,,,1 µM,activity vs control,105%
O=c1cc(N2CCOCC2)oc2c(-c3ccccc3)cccc12,cell-free assay,,,,0.5 µM,remaining signal,67.1%
CN(C)C(=O)Cn1cc(-c2nc([C@@](C)(c3ccc(-c4cnc(N)nc4)cc3)C3CC3)no2)cn1,cell-free assay,,competition with immobilised ligand,,1 µM,remaining binding,77%
C=CC(=O)Nc1cc(Nc2nccc(Nc3cc(Cl)c(F)cc3C(C)(C)O)n2)c(OC)cc1N1CC[C@@H](N(C)C)C1,enzyme activity,inhibitor,,,1 µM,inhibition,11%
CS(=O)(=O)c1cc(C2(NC(=O)c3cncc4c3cnn4-c3ccc(F)cc3)CC2)ccn1,cell-free assay,,competition with immobilised ligand,,1 µM,remaining binding,90%
O=C1Nc2ccc(Cl)cc2C1=Cc1cc(Cl)c(O)c(Cl)c1,cell-free assay,,,,0.5 µM,remaining signal,99.8%
CNCc1ccccc1-c1csc([C@@H](C)Nc2nc(C)nc3cc(OC)c(OC)cc23)c1,cell-free assay,,competition with immobilised ligand,,1 µM,remaining binding,80%
CCN1CCN(Cc2ccc(NC(=O)c3ccc(C)c(Oc4ccnc5[nH]ccc45)c3)cc2C(F)(F)F)CC1,target engagement in cells,inhibitor,chemoproteomics,Huh-7,10 µM,inhibition,-35%
CCN(CC)c1ccc(C2=NNC(=O)CC2C)cc1[N+](=O)[O-] (stereo not drawn),enzyme activity,inhibitor,,,10 µM,remaining activity,103%
Cc1cc(NC(=O)c2cccc3cc(-c4cccc5[nH]nc(N)c45)ccc23)ccc1F,enzyme activity,inhibitor,,,0.1 µM,activity vs control,92%
Cn1c(=O)n(-c2ccc(C(C)(C)C#N)cc2)c2c3cc(-c4cnc5ccccc5c4)ccc3ncc21,enzyme activity,inhibitor,,,10 µM,remaining activity,95%
Nc1nc(Nc2ccccc2)sc1C(=O)c1c(F)cccc1F,enzyme activity,inhibitor,,,10 µM,remaining activity,86%
Cc1cc(NC(=O)c2cccc(S(F)(F)(F)(F)F)c2)cc(-n2ccn3nc(-c4cccnc4)cc23)c1,cell-free assay,,competition with immobilised ligand,,1 µM,remaining binding,95.3%
CCN(CC)CCNC(=O)c1c(C)[nH]c(/C=C2\C(=O)Nc3ccc(F)cc32)c1C,enzyme activity,inhibitor,,,1 µM,remaining activity,110%
CC(C)(C)c1nc2c(s1)c1nc(N)ncc1c1ccc(NS(=O)(=O)c3c(F)cccc3F)c(F)c12,enzyme activity,inhibitor,radiometric,,1 µM,remaining activity,101%
